Measurements: ChEMBL document CHEMBL4342471, “Discovery of Thieno[2,3-d]pyrimidine-Based Hydroxamic Acid Derivatives as Bromodomain-Containing Protein 4/Histone Deacetylase Dual Inhibitors Induce Autophagic Cell Death in Colorectal Carcinoma Cells” (J Med Chem, 2020)
Activity calls are given as the source filed them. No cut-off for these calls is given here.

Assays:
[1] = Toxicity in BALB/cAnNCrl mouse xenografted with human HCT116 cells assessed as effect on kidney morphological changes at 15 to 30 mg/kg, po administered on day 1 to day 19 measured on day 19 by hematoxylin and eosin staining based assay; format: organism-based; settings: in vivo
Outline: (§1)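 HCT-116 xenograft mice dosed orally at 15 or 30 mg/kg for 19 days, saline as vehicle control; body weights tracked, and main organs sectioned and H&E-stained at study end.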

[2] = system: HT-29; test: Cytotoxicity against human HT-29 cells assessed as reduction in cell viability; format: functional, cell-based
Outline: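 Antiproliferative IC50 values were measured by MTT assay across a panel of colorectal carcinoma cell lines and normal colorectal epithelial cells.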

[3] = target: Histone deacetylase 8 (Homo sapiens, UniProt Q9BY41); test: Inhibition of HDAC8 (unknown origin) using biotinylated histone H3 KAc peptide (1 to 21 residues) as substrate by HTRF assay
Chain of Histone deacetylase 8 (Q9BY41 whole entry, the tested form may be a part): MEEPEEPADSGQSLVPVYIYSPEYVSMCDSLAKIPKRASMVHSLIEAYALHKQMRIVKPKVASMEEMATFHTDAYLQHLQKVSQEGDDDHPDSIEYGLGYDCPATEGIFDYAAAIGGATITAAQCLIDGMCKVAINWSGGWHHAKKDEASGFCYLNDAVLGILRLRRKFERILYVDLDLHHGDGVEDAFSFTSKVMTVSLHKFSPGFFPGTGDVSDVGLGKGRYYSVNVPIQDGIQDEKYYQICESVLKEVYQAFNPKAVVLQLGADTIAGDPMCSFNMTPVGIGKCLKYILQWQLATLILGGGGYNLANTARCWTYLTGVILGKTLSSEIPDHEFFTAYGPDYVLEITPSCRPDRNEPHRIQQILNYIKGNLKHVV

[4] = target: T1, Bromodomain-containing protein 4 (Homo sapiens, UniProt O60885); test: Inhibition of BRD4 in human HCT116 cells assessed as induction of autophagy by measuring decrease in p62 expression at 0.2 to 0.5 uM measured after 24 hrs by Western blot analysis; format: cell-based
[5] = target: Histone deacetylase 11 (Homo sapiens, UniProt Q96DB2); test: Inhibition of HDAC11 (unknown origin) using biotinylated histone H3 KAc peptide (1 to 21 residues) as substrate by HTRF assay
Chain of Histone deacetylase 11 (Q96DB2 whole entry, the tested form may be a part): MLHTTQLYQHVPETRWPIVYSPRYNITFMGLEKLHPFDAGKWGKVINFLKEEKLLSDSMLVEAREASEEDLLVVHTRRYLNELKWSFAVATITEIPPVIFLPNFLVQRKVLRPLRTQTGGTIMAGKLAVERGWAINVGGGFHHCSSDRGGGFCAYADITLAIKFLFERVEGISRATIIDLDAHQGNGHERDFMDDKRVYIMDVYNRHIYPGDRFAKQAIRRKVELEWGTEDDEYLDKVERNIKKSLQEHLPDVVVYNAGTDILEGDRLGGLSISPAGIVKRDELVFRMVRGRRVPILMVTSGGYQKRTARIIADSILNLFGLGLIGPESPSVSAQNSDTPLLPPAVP

[6] = system: Mus musculus; test: In vivo inhibition of HDAC in BALB/cAnNCrl mouse xenografted with human HCT116 cells assessed as increase in acetylated histone H3 level in tumor tissue at 15 to 30 mg/kg, po administered on day 1 to day 19 measured on day 19 by immunohistochemical analysis; format: functional, organism-based
Outline: (§2)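 HCT-116 xenograft mice were dosed orally at 15 or 30 mg/kg, or 30 mg/kg for reference agents, for 19 days, with vehicle or saline controls. Tumor sections were stained for Ki-67, c-Myc, Ac-H3, BRD4, LC3-II, LIFR and p-STAT3 by immunohistochemistry, and TUNEL staining was used as the apoptosis marker.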

[7] = target: T1, Bromodomain-containing protein 4; test: Inhibition of BRD4 in human HCT116 cells assessed as induction of autophagy by measuring upregulation of beclin1 expression at 0.2 to 0.5 uM measured after 24 hrs by Western blot analysis; format: cell-based
[8] = target: T1, Bromodomain-containing protein 4; test: Inhibition of BRD4 in human HCT116 cells assessed as induction of autophagic flux by measuring accumulation of p62 at 0.5 uM after 24 hrs in presence of auto-phagolysosome inhibitor, bafilomycin-A1 by Western blot analysis; format: cell-based
Outline: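 HCT-116 cells received 0.5 μM compound with or without bafilomycin-A1 for 24 hours. LC3 and p62 protein were then analysed by western blot.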

[9] = target: Polyamine deacetylase HDAC10 (Homo sapiens, UniProt Q969S8); test: Inhibition of HDAC10 (unknown origin) using biotinylated histone H3 KAc peptide (1 to 21 residues) as substrate by HTRF assay
Chain of Polyamine deacetylase HDAC10 (Q969S8 whole entry, the tested form may be a part): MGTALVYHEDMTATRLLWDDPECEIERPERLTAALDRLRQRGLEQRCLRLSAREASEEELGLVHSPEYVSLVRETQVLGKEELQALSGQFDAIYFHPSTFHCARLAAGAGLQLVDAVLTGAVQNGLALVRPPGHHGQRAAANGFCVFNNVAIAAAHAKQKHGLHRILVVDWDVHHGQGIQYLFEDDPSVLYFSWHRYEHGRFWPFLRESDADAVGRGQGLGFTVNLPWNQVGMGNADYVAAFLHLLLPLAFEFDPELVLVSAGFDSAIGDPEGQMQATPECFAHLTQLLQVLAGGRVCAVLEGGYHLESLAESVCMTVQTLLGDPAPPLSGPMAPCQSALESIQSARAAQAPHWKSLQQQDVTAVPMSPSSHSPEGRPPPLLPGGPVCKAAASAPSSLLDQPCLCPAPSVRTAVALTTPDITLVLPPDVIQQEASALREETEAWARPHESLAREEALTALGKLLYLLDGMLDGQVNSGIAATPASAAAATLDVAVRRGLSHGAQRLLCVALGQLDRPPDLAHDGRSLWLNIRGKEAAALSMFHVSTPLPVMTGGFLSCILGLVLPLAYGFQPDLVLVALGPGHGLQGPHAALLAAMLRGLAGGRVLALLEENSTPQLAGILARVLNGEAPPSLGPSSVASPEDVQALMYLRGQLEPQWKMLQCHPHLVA

[10] = system: Mus musculus; test: Increase in phosphorylated STAT3 expression in tumor tissue of BALB/cAnNCrl mouse xenografted with human HCT116 cells at 15 to 30 mg/kg, po administered on day 1 to day 19 measured on day 19 by immunohistochemical analysis; format: functional, organism-based; outline: as §2
[11] = Cmax in Sprague-Dawley rat at 30 mg/kg, po measured up to 1440 mins by UPLC-QTOF/MS analysis; format: ADME, organism-based; parameters: dose 30 mg/kg, route oral; settings: in vivo
[12] = Toxicity in BALB/cAnNCrl mouse xenografted with human HCT116 cells assessed as effect on spleen morphological changes at 15 to 30 mg/kg, po administered on day 1 to day 19 measured on day 19 by hematoxylin and eosin staining based assay; format: organism-based; settings: in vivo; outline: as §1
[13] = system: HCT-116; test: Induction of apoptosis in human HCT116 cells assessed as viable cells at 0.2 uM by Annexin-V FITC/propidium iodide staining-based flow cytometry (reference value: 93.4 %); format: functional; settings: read-out: Activity
[14] = target: T2, Histone deacetylase 7 (Homo sapiens, UniProt Q8WUI4); test: Inhibition of HDAC7 (unknown origin) using biotinylated histone H3 KAc peptide (1 to 21 residues) as substrate by HTRF assay
T2 sequence (Q8WUI4 whole entry): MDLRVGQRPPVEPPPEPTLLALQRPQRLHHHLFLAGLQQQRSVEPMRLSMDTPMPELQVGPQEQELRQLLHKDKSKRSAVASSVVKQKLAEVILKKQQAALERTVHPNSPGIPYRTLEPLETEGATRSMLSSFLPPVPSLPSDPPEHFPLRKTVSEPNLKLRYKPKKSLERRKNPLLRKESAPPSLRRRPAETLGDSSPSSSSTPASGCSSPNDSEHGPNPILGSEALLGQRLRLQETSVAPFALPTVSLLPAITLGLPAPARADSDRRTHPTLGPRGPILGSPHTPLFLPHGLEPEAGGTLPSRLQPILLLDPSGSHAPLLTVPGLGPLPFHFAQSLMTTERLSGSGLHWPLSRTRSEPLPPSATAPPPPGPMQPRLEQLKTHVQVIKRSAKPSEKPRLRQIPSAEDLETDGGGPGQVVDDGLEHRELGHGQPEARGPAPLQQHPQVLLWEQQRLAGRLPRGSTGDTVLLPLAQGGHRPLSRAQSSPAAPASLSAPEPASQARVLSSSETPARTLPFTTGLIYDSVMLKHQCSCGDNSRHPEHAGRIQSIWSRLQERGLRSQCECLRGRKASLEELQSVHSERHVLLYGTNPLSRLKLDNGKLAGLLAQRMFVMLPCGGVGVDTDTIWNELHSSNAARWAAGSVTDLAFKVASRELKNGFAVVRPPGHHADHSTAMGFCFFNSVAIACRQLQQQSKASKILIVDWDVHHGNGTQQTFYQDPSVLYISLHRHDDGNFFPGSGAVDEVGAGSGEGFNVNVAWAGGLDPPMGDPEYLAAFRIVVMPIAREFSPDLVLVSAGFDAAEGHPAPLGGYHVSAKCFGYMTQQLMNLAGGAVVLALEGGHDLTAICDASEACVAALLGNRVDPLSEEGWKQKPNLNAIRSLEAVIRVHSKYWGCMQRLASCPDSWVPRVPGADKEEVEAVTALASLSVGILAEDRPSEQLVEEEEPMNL

[15] = target: Bromodomain testis-specific protein (Homo sapiens, UniProt Q58F21); test: Inhibition of human recombinant His-tagged BRDT BD1 domain expressed in Escherichia coli BL21(DE3)-R3-pRARE2 cells by AlphaScreen assay
[16] = Half life in Sprague-Dawley rat at 30 mg/kg, po measured up to 1440 mins by UPLC-QTOF/MS analysis; format: ADME, organism-based; settings: in vivo
[17] = target: Histone deacetylase 4 (Homo sapiens, UniProt P56524); test: Inhibition of HDAC4 (unknown origin) using biotinylated histone H3 KAc peptide (1 to 21 residues) as substrate by HTRF assay
Chain of Histone deacetylase 4 (P56524 whole entry, the tested form may be a part): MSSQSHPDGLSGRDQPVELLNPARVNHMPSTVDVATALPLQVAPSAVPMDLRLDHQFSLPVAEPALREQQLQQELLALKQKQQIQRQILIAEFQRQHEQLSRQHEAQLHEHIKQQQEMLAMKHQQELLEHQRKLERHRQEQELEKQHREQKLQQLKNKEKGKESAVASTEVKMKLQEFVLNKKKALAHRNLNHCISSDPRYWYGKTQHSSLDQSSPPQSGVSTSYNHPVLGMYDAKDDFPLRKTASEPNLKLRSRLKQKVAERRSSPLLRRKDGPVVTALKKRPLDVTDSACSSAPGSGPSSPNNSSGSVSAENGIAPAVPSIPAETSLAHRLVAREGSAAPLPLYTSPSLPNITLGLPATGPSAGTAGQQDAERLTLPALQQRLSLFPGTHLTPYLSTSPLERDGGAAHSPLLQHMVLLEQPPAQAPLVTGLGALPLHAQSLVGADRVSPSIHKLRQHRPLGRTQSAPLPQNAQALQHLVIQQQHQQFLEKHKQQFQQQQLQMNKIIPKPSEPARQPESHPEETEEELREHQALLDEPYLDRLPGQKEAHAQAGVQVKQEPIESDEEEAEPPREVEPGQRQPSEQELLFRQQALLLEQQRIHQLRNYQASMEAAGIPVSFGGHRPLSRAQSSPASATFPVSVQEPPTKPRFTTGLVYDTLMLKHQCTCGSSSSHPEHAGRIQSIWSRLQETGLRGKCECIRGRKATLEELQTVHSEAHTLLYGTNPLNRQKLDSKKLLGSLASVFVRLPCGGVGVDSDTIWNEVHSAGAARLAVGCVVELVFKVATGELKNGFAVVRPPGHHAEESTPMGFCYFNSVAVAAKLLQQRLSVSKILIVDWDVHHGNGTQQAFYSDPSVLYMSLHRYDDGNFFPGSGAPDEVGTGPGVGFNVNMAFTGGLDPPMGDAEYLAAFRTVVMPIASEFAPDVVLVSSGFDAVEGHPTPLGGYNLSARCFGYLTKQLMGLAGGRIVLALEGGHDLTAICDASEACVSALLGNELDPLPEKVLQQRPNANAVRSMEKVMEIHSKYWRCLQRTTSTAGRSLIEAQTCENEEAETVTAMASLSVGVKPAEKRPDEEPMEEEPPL

[18] = Tmax in Sprague-Dawley rat at 30 mg/kg, po measured up to 1440 mins by UPLC-QTOF/MS analysis; format: ADME, organism-based; settings: in vivo

- IC50 [3]: 0.167 µM
- inhibition [4]: Active
- IC50 [5]: > 10 µM
- inhibition [7]: Active
- inhibition [8]: inactive
- IC50 [9]: 0.923 µM
- IC50 [14]: > 10 µM
- IC50 [15]: > 20 µM
- IC50 [17]: > 10 µM
Structure (SMILES): Cc1cc(-c2nc3sc4c(c3c(=O)[nH]2)CCN(C)C4)cc(C)c1OCCCCCC(=O)NO
- Activity [1]: Non-Toxic
- Activity [2]: Active
- inhibition [6]: Active
- Activity [10]: inactive
- Cmax [11]: 5360 ng/mL
- Activity [12]: Non-Toxic
- viability at 0.2 µM [13]: 61.7%
- half-life [16]: 4.8 h
- Tmax [18]: 1.53 h
